Source: PubChem (several laboratories)
GalR3 antag = antagonists of human GalR3. O60755. HEK293 GalR3-CNG cAMP membrane potential fluorescence; galR3 body fused to GalR1 C-terminus. inhibition, % at 3 µM. hit rate 0.44% among 360,000. AID 651719;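 active = inhibition above the screen-wide average plus 3 SD, cut at about 13% in these data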;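 note: forskolin and galanin both at EC90 stimulate the cells; cAMP rise reported by CNG channel membrane potential dye signal; 0% = forskolin plus galanin with DMSO and 100% = forskolin alone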
Target sequence (O60755 1-299 limits assumed): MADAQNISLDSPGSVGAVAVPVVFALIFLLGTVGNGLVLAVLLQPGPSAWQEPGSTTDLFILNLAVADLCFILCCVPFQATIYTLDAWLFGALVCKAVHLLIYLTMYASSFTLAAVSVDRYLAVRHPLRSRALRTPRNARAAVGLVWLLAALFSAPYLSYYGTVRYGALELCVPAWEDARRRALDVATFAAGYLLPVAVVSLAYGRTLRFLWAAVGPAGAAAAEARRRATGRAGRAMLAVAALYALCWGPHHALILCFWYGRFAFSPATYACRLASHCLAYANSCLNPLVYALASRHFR
PG9 Ab binder = small molecules binding HIV-1 gp120 antibody PG9 | TR-FRET gp120-PG9 antibody binding | inhibition, % at 6.7 µM | hit rate 0.43% among 360,000 | AID 624416; in the data active = inhibition above about 8.5%
NR2E3 ag-1 = activates human NR2E3 receptor; Q9Y5X4; CHO-S Gal4-NCOR/VP16-NR2E3 two-hybrid, luciferase; inhibition of corepressor binding, % at 3.98 µM; hit rate 0.35% among 360,000;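 active = inhibition above the mean of all tested compounds plus 3 SD, cut at about 70% in these data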;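 note: 0% = DMSO with NR2E3 transfected cells and 100% = cells lacking NR2E3 construct; higher means lower luciferase signal from less NR2E3 corepressor binding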
NR2E3 ag-2 = agonists of human nuclear receptor NR2E3. Q9Y5X4. GST-NR2E3/biotin-RetCOR TR-FRET, 1536-well. inhibition of corepressor binding, % at 4.78 µM. hit rate 0.12% among 320,000;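 active = percent inhibition above the cutoff of mean plus 3 SD of all tested compounds, set per screening campaign, cut at about 20% in these data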;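 note: 0% = DMSO wells and 100% = biotin wells as full block of FRET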
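Assay system: NR2E3–RetCOR corepressor complex. Quantity: 1.35 nM GST-NR2E3. Buffer or medium: pH 7.5 Tris-based buffer. Reagent: biotinylated RetCOR corepressor at 7 nM final. Schedule: 5 h at 4 °C. Detection: TR-FRET, emission read at 617 and 671 nm. Replicates: one well per compound, singlicate testing.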
Rev-erbA mod = modulators of human Rev-erb alpha DNA binding; P20393; Rev-erbα–FITC-DNA binding, fluorescence polarization, 90 min; activity, % at 10 µM; hit rate 0.79% among 370,000; AID 1259318;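 active = activity above about 14%, limit read from the data; passing the limit was not always enough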;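 note: 0% = DMSO wells with 35 nM protein and 100% = DMSO wells with 750 nM protein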
NR2E3 ag confirm = confirmation of human NR2E3 agonists; inhibition, % at 3.98 µM; shares compounds with NR2E3 ag-1; CHO-S mammalian two-hybrid NR2E3-NCOR, luciferase luminescence; hit rate 51% among 2,300; AID 624378;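 active = average inhibition above a cutoff equal to the mean inhibition of all tested compounds plus one SD, cut at about 70% in these data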;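 note: 0% = DMSO in NR2E3 cells and 100% = DMSO in cells lacking NR2E3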
VP16 counter = GAL4-VP16 reporter inhibition in NR2E3 agonist counterscreen; shares compounds with NR2E3 ag-1; CHO-S GAL4-VP16 luciferase reporter, luminescence; inhibition, % at 3.98 µM; hit rate 29% among 2,300; AID 624379;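 active = mean inhibition above a cutoff equal to the average over all tested compounds plus one standard deviation, cut at about 70% in these data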;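 note: luciferase from a UAS reporter driven by GAL4-VP16 transactivation; 0% = DMSO with VP16-transfected cells and 100% = DMSO with cells lacking VP16; higher means less reporter light so more repression of VP16 activity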
The depositor's hits bear a star; nt = no result shown. The list is not random: actives were taken first. Their share in the collection is about 1.8%.

SMILES | GalR3 antag | PG9 Ab binder | NR2E3 ag-1 | NR2E3 ag-2 | Rev-erbA mod | NR2E3 ag confirm | VP16 counter
COc1ccc(OC)c(Nc2nc(-c3c(C)nc4ncccn34)cs2)c1 | -8 | -4 | 49 | 1 | 6 | -33 | 19
S=c1[nH]nc(-c2ccccc2)o1 | 3 | 7 | 1 | 2 | -2 | nt | nt
COC(=O)c1c(C)oc2ccc(N(C(=O)c3ccncc3)S(=O)(=O)c3ccc(C)cc3)cc12 | nt | nt | 85* | -1 | nt | 95* | 83*
c1ccc(N2CCN(c3nc(-c4ccccn4)nc4ccccc34)CC2)cc1 | -6 | -2 | 100* | 0 | -2 | 23 | 15
CC(=O)Nc1ccc(S(=O)(=O)Nc2nc3ccccc3nc2-n2ccc(=NC(=O)c3ccccc3)cc2)cc1 | -3 | 0 | -33 | -3 | 0 | nt | nt
COc1cccc(C2C3=C(CC(C)(C)CC3=O)Nc3cc4c(cc32)OCO4)c1 (centres undefined) | 0 | -1 | 23 | 2 | 5 | nt | nt
Cn1ccc(-c2ccccc2)c(C#N)c1=O | -4 | 0 | -4 | 1 | 3 | nt | nt
CN1CCN(c2ccc(NC(=O)N3CCc4ccccc43)cc2)CC1 | -9 | -3 | 49 | 0 | 2 | 26 | -32
N#C/C(=C\c1ccc(Sc2nc3ccccc3[nH]2)o1)c1ccccc1 | -4 | -3 | 73* | -2 | 1 | 82* | 56
COc1ccc(CCNC(=O)CCCn2c(=S)[nH]c3cc4c(cc3c2=O)OCO4)cc1OC | 2 | 7 | 1 | nt | 4 | nt | nt
CN(c1ccccc1)c1ccc(/C=C(/CCC(=O)O)c2nc3ccccc3s2)cc1[N+](=O)[O-] | 3 | 1 | 67 | nt | -5 | 26 | 44
CN(C)c1ccc(C=Cc2ccnc3ccccc23)cc1N | -7 | -2 | 52 | nt | -3 | 24 | -1
CCN(c1ccccc1)S(=O)(=O)c1ccc(C(=O)NC2CCN(Cc3ccccc3)CC2)cc1 | nt | nt | 57 | nt | nt | 80* | 61
O=C(Nc1ccc2c(c1)OCO2)OC1CC2CC1[C@H]1CCCCN1[C@H]2Cc1ccccc1 (some centres undefined) | nt | nt | nt | nt | 1 | nt | nt
COc1ccc(S(=O)(=O)N2CCCCC2)cc1NC(=O)c1[nH]c(C)c(C(C)=O)c1C | 0 | 1 | -11 | nt | 3 | nt | nt
NC(=O)C1CCN(c2ncc(Br)cn2)CC1 | nt | nt | nt | nt | 2 | nt | nt
Cc1ccc(NS(=O)(=O)c2ccc(C3CCCCC3)cc2)cc1 | -1 | 0 | 77* | 0 | -2 | 94* | 70
CCCCC(C)Sc1nc2c([nH]1)c(=S)n(C)c(=O)n2C (centres undefined) | -5 | -1 | 87* | nt | 15 | 87* | 61
CCCS(=O)(=O)c1cnc(C2COc3ccccc3O2)nc1N (centres undefined) | -12 | 0 | 56 | 1 | 4 | 43 | 12
COC(=O)[C@]12C[C@H](CC(=O)NCc3cccs3)C(=O)N(Cc3cccc4ccccc34)C1=C[C@H](COCc1ccccc1)O[C@@H]2C | nt | nt | nt | nt | 0 | nt | nt
O=C(CCN1C(=O)S/C(=C\c2ccc(Cl)cc2)C1=O)Nc1ccc(C(=O)O)cc1 | -2 | -4 | -20 | 2 | 1 | nt | nt
Cc1ccnc(NC(=O)CSc2cc(=O)n(C)c3ccccc23)c1 | -3 | -1 | 67 | -2 | 0 | 89* | 20
CCOc1ccc(S(=O)(=O)Nc2cccc(N(C)S(C)(=O)=O)c2)cc1 | -5 | 2 | 49 | 0 | -1 | 48 | 54
COc1ccc(S(=O)(=O)N2CCOC2CNC(=O)C(=O)NCc2ccc(F)cc2)cc1OC (centres undefined) | 0 | -1 | 49 | 2 | -1 | 10 | 12
Cc1ccc([C@H]2C(C(=O)O)=CC[C@@H](c3ccc(Cl)c(Cl)c3)N2S(=O)(=O)c2ccc(C)cc2)cc1 | -7 | -2 | 67 | nt | -9 | 37 | 27
Cc1ccc(C)c(-n2sc3ccc(F)cc3c2=O)c1 | -5 | 0 | 63 | 1 | 2 | -18 | -17
COc1cc(/C=C2\COC/C(=C\c3cc(OC)c(OC)c(OC)c3)C2=O)cc(OC)c1OC | -1 | -2 | 86* | nt | -8 | 100* | 82*
C=CCn1c(SCC(=O)Nc2sccc2C(N)=O)nc2ccc(Cl)cc2c1=O | -7 | -2 | 69 | -1 | 3 | 35 | 50
CSc1nc(-c2ccccc2)cc(C)c1C#N | 0 | 0 | -16 | 2 | 4 | nt | nt
